This is an account of results in ChEMBL document CHEMBL1154945, “Decahydroisoquinoline derivatives as novel non-peptidic, potent and subtype-selective somatostatin sst(3) receptor antagonists” (Bioorg Med Chem Lett, 2010).

The target of series [1] is Somatostatin receptor type 1 (Rattus norvegicus, UniProt P28646). Kind of series: Displacement of [125I]SRIF-14 from rat cortex membrane SST1 receptor.
Series [2] has as its target Somatostatin receptor type 1 (Homo sapiens, UniProt P30872). Kind of series: Binding affinity to human SST1 receptor.
The species named for series [3] is Homo sapiens. Kind of series: Selectivity for human SST3 over human SST4.
The target in series [4] is Somatostatin receptor type 5 (Homo sapiens, UniProt P35346). The series is described as follows: Binding affinity to human SST5 receptor.
For series [5], the species on record is Homo sapiens. Kind of series: Selectivity for human SST3 over human SST5.
The species entered for series [6] is Homo sapiens. The series is described as follows: Selectivity for human SST3 over human SST2.
Series [7] has as its target Somatostatin receptor type 2 (Homo sapiens, UniProt P30874). Kind of series: Binding affinity to human SST2 receptor.
Series [8] concerns the target T1, Somatostatin receptor type 3 (Homo sapiens, UniProt P32745). The series is described as follows: Binding affinity to human SST3 receptor.
Series [9] addresses Somatostatin receptor type 2 (Rattus norvegicus, UniProt P30680). Kind of series: Displacement of [125I]SRIF-14 from rat cortex membrane SST2 receptor. For orientation: Loss of bound radioactivity is the signal in a displacement assay; it reports binding, not function.
Series [10] deals with Somatostatin receptor type 4 (Homo sapiens, UniProt P31391). Kind of series: Binding affinity to human SST4 receptor.
The species entered for series [11] is Homo sapiens. Kind of series: Selectivity for human SST3 over human SST1.
The nature of series [12]: Apparent terminal half life in rat plasma at 1 mg/kg, iv. Format: ADME, organism-based. Also noted: dose 1 mg/kg, route intravenous. In outline:
(§1)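 Unlabelled drug dosed intravenously at 1 mg/kg to mice and rats; plasma analysed by LC–MS (LOQ 0.4 ng/ml); apparent terminal half-life computed from plasma levels.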

A short description of series [13]: Ratio of drug level in brain to plasma in mouse at 3 mg/kg, po after 1 hr by LC-MS based method. In kind it is ADME, organism-based. Also noted: dose 3 mg/kg, route oral. As to conditions: brain and plasma. Put shortly: (§2)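 Mice and rats dosed orally at 3 mg/kg with unlabelled drug; plasma and brain sampled 1 h after dosing and analysed by LC–MS (LOQ 0.4 ng/ml plasma, 2 ng/g brain); brain/plasma ratio calculated.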

In series [14] the target is T1, Somatostatin receptor type 3. The series is described as follows: Antagonist activity at human recombinant SST3 receptor expressed in CHO cells assessed as inhibition of SRIF14-induced cAMP accumulation. In kind it is functional, cell-based. In outline: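 cAMP-based functional assay with human recombinant sst3 receptors expressed in CHO cells; test agent's antagonism of SRIF-14 response measured, pKB derived; n = 6.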
On the technique in general: cAMP levels reflect the balance of adenylyl cyclase and phosphodiesterase activity.

In another series the target is Cytochrome P450 2D6 (Homo sapiens, UniProt P10635). The series is described as follows: Inhibition of CYP2D6. In kind it is ADME. Put shortly: (§3)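 Inhibition of the five principal human cytochrome P450 isoenzymes screened by a microplate-based, direct fluorometric assay.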
Series [15] deals with T2, Alpha-1A adrenergic receptor (Homo sapiens, UniProt P35348).
T2 sequence (P35348 whole entry): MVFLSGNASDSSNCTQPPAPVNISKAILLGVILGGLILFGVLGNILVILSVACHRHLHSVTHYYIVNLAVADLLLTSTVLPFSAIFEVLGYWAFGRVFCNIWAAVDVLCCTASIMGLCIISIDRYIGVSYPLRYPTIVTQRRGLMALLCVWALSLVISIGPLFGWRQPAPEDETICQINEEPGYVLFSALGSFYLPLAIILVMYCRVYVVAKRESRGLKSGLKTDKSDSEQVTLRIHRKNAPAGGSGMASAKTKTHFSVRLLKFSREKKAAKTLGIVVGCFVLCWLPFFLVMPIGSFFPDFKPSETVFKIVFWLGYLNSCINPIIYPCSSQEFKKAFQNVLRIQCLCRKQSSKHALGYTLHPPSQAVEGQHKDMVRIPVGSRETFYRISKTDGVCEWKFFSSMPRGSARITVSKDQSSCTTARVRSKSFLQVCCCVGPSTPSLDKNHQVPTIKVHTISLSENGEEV
The series is described as follows: Binding affinity to Alpha-1A adrenergic receptor.

A short description of series [16]: Oral bioavailability in mouse at 3 mg/kg. Conditions: in vivo. In kind it is ADME, organism-based. In outline: (§4)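 Unlabelled drug given orally (3 mg/kg) and intravenously (1 mg/kg) to mice and rats; plasma quantified by LC–MS (LOQ 0.4 ng/ml); absolute bioavailability estimated from the two routes.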
Series [17] is described as follows: Ratio of drug level in brain to plasma in rat at 3 mg/kg, po after 1 hr by LC-MS based method. Format: ADME, organism-based. Also noted: dose 3 mg/kg, route oral. Conditions: brain and plasma. Put shortly:
as §2

The target of series [18] is T3, 5-hydroxytryptamine receptor 2C (Homo sapiens, UniProt P28335).
T3 sequence (P28335 whole entry): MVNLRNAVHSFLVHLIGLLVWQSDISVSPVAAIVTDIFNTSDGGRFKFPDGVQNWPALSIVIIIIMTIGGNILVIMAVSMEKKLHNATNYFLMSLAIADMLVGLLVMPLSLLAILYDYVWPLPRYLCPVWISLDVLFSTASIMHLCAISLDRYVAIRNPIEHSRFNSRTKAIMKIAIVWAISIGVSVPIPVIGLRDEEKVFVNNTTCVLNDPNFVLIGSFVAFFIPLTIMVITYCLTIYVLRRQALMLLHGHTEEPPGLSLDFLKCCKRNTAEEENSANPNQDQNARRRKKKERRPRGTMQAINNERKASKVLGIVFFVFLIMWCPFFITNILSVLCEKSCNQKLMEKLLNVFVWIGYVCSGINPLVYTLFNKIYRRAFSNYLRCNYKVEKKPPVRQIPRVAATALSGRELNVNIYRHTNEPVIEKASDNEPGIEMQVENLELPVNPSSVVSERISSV
Kind of series: Binding affinity to 5HT2C receptor.

Series [19] concerns the target Somatostatin receptor type 3 (Mus musculus, UniProt P30935). The series is described as follows: Displacement of [125I]SRIF-28 from mouse recombinant SST3 receptor. In outline: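 Radioligand binding on recombinant mouse sst3 receptors with 125I-SRIF28 as tracer; pKD reported, n = 3.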
Series [20] can be described thus: Inhibition of CYP450. Format: ADME. Put shortly: as §3
A short description of series [21]: Oral bioavailability in rat at 3 mg/kg. Format: ADME, organism-based. As to conditions: in vivo. Put shortly:
as §4

Series [22] is described as follows: Apparent terminal half life in mouse plasma at 1 mg/kg, iv. Format: ADME, organism-based. Also noted: dose 1 mg/kg, route intravenous. Put shortly:
as §1

The target in another series is D(2) dopamine receptor (Homo sapiens, UniProt P14416). Kind of series: Binding affinity to dopamine D2 receptor.
The next series concerns V79. Kind of series: Genotoxicity against chinese hamster V79 cells by micronucleus test. Format: toxicity, cell-based, Cricetulus griseus.

For orientation: Kd means the free concentration of one partner at which half of the binding sites on the other are occupied at equilibrium, for simple one-to-one binding. The term half-life denotes the time in which the quantity being followed falls by half. Broadly, the Kp is tissue or fluid exposure divided by exposure in the circulation. By pKb is commonly meant −log10 of the Kb, conventionally taken in molar units. The term IC50 denotes the point on the concentration scale where inhibition reaches its midpoint. Higher therefore signals weaker potency in that assay. Broadly, the bioavailability is dose-corrected exposure relative to a reference, in per cent. Higher therefore signals good availability.

Chain of Somatostatin receptor type 2 (Rattus norvegicus, UniProt P30680) (P30680 whole entry): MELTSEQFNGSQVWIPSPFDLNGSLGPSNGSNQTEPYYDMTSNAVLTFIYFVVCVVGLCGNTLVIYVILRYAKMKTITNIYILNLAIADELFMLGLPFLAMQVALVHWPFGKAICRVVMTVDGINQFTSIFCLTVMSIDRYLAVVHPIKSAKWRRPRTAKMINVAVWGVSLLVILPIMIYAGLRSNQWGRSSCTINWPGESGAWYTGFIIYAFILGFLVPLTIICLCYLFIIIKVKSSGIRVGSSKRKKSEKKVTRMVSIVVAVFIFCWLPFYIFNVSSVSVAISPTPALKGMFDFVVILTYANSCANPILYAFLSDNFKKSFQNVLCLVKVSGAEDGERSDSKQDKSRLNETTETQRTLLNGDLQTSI
Chain of Somatostatin receptor type 1 (Homo sapiens, UniProt P30872) (P30872 whole entry): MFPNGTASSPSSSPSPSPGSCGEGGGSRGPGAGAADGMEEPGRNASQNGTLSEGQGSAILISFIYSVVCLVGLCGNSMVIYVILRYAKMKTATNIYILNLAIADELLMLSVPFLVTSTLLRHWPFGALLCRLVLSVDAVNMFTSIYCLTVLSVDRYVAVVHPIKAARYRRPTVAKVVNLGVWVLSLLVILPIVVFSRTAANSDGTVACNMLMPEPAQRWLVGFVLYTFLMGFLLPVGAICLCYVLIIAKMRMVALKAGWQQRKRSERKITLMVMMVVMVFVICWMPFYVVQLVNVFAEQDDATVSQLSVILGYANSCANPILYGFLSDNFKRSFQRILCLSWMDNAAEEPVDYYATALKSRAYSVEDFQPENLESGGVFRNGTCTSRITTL
T1 sequence (P32745 whole entry): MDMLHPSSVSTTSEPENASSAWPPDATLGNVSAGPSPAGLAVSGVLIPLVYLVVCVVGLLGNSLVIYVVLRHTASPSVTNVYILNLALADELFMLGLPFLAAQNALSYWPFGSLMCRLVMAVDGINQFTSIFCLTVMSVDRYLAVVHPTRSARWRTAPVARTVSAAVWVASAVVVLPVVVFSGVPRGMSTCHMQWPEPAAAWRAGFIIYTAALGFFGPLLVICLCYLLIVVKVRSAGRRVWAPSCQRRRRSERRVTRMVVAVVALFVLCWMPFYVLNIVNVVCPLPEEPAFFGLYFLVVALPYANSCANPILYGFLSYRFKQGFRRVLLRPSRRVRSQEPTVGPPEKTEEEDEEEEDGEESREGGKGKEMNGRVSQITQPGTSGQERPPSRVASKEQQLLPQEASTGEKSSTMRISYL
Chain of Somatostatin receptor type 5 (P35346 whole entry): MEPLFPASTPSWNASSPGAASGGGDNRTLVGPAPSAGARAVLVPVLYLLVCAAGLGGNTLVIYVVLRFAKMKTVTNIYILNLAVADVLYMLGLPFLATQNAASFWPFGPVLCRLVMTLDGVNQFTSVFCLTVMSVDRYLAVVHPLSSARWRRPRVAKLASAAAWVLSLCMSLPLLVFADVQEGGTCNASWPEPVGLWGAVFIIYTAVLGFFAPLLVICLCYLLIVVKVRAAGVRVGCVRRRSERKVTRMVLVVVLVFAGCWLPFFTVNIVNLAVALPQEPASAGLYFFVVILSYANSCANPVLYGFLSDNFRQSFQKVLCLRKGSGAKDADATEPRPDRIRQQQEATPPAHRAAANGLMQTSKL
Chain of Somatostatin receptor type 2 (Homo sapiens, UniProt P30874) (P30874 whole entry): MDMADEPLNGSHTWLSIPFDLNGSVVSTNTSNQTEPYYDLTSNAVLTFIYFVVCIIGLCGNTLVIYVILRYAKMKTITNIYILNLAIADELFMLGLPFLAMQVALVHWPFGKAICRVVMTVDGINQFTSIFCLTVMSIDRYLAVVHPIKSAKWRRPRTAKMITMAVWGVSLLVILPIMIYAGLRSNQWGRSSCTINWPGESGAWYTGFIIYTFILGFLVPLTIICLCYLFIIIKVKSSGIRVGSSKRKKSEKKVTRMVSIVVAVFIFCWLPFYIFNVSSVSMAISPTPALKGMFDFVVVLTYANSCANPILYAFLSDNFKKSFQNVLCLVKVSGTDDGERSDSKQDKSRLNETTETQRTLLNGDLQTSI
Chain of Somatostatin receptor type 4 (P31391 whole entry): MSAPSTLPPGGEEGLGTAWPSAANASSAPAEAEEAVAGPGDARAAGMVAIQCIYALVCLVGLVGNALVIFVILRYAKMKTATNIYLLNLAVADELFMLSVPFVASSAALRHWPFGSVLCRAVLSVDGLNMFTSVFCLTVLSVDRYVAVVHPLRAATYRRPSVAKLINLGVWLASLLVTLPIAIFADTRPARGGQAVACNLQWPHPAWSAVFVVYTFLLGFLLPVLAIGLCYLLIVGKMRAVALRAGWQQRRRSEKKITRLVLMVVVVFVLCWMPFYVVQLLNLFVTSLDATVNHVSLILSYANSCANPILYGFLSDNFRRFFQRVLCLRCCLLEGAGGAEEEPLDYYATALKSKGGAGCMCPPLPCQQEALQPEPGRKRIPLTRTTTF
Chain of Somatostatin receptor type 1 (Rattus norvegicus, UniProt P28646) (P28646 whole entry): as the sequence (P30872 whole entry) above, with S8P, S11T, P16S, S20G, G25V, G26C, A32S, A45S, T385A, T389S counted along it
Chain of D(2) dopamine receptor (P14416 whole entry): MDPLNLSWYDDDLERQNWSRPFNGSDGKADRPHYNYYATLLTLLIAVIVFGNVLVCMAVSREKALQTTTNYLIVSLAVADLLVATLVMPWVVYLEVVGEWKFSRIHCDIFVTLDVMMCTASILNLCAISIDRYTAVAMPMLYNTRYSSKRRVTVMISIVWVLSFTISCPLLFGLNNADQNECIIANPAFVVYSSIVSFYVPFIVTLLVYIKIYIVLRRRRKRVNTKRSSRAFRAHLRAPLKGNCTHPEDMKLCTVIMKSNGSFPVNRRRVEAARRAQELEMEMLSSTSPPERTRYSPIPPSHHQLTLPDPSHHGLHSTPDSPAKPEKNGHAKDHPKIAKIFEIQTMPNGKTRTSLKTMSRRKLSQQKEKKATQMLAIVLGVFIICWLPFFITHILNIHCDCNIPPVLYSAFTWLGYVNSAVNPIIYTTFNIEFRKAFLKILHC
Chain of Somatostatin receptor type 3 (Mus musculus, UniProt P30935) (P30935 whole entry): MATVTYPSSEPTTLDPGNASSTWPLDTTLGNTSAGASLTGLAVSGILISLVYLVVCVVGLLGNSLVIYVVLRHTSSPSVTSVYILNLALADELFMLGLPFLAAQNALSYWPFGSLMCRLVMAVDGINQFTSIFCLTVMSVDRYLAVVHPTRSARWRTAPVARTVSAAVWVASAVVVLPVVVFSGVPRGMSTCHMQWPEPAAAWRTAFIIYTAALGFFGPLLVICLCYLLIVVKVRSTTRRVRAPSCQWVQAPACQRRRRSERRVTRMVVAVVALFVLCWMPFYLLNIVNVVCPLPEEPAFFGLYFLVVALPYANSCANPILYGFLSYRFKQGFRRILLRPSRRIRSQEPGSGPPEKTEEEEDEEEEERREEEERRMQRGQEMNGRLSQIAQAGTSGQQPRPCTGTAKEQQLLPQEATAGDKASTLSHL
Chain of Cytochrome P450 2D6 (P10635 whole entry): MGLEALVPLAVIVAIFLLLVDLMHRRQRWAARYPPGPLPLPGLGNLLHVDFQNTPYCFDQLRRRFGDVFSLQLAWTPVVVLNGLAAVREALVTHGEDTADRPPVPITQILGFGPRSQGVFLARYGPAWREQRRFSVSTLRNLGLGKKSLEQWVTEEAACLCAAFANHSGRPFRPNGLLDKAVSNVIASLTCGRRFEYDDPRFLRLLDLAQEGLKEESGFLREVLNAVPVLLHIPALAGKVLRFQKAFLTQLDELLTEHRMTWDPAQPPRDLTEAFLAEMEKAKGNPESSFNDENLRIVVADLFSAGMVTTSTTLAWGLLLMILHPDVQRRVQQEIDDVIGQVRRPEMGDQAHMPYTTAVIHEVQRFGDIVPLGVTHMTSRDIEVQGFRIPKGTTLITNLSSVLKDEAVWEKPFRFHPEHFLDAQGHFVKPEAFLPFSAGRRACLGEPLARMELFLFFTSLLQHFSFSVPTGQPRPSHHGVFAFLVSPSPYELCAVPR

As to `Cc1nc2cc(C[C@H](C)CN3C[C@@H]4CCCC[C@@H]4[C@H](C(=O)N4CCN(c5ccc(F)c(F)c5)CC4)C3)ccc2o1`, the Kd in [1] is 457 nM; in series [2], 1380 nM; in [4] it was 1100 nM; in [7], 5500 nM; in series [8], 3.39 nM; in series [9], 229 nM. This compound also gave a Kd in series [10] of 417 nM. Besides, the Ratio in the series listed under Homo sapiens [3] was 120; in the series filed under Homo sapiens [5], over 150; in the series filed under Homo sapiens [6], over 150.
Consider `C[C@@H](Cc1ccc2nsnc2c1)CN1C[C@@H]2CCCC[C@@H]2[C@H](C(=O)N2CCN(c3ccc(F)c(F)c3)CC2)C1`, for which the Kd in [1] is 1170 nM; in series [2], 1550 nM; in series [4] it was 1660 nM; in series [7], 3550 nM; in series [8] it was 7.76 nM; in series [9] it was 151 nM. This compound also had a Kd in series [10] of 1020 nM. The Ratio in the series filed under Homo sapiens [3] is 130; in the series listed under Homo sapiens [5], over 150; in the series filed under Homo sapiens [6], over 150.
For `COC(=O)c1cc(C[C@H](C)CN2C[C@@H]3CCCC[C@@H]3[C@H](C(=O)N3CCN(c4ccc([N+](=O)[O-])cc4)CC3)C2)cc(C(=O)OC)c1`, the results for the Kd in series [2] and in series [8] were 933 nM and 1.23 nM, respectively. In the series filed under Homo sapiens [11], the Ratio was 760.
As for `CC(Cc1ccc2c(c1)OCO2)CN1C[C@H]2CCCC[C@H]2[C@@H](C(=O)N2CCN(c3ccc([N+](=O)[O-])cc3)CC2)C1` (mixture of isomers), the dissociation constant (Kd) was 912 nM in series [2] and 11 nM in series [8]. In addition, the Ratio in the series listed under Homo sapiens [11] is 100.
Regarding `COc1ccc(C[C@H](C)CN2C[C@@H]3CCCC[C@@H]3[C@H](C(=O)N3CCN(c4ccc(F)c(F)c4)CC3)C2)cn1.O=C(O)/C=C/C(=O)O`, the Kd in series [1] was 589 nM; in series [2] it was 2040 nM; in series [15], 692 nM; in series [4], 1120 nM; in series [18] it was 427 nM; in series [19] it was 4.9 nM. Besides, the Kd is 4570 nM in [7]; 7.08 nM in series [8]; 741 nM at D(2) dopamine receptor; 115 nM in series [9]; 148 nM in series [10]. The half-life was 5.6 h in series [12] and 1.5 h in [22]. In addition, the Kp at 1 h in series [13] is 2.4; in series [17] it was 0.4. The pKb in [14] amounted to 7.88. Further, the results for the IC50 (at Cytochrome P450 2D6; in series [20]) were 6500 nM and over 10000 nM, respectively. Besides, the Ratio in the series listed under Homo sapiens [11] is over 100; in the series filed under Homo sapiens [3], 21; in the series filed under Homo sapiens [5], over 150; in the series listed under Homo sapiens [6] it was over 150. Further, the bioavailability in series [16] worked out at 15%; in series [21], 21%. Further, in the series on V79, the Activity entry is “Non-toxic”.
Take `COc1ccc(C[C@@H](C)CN2C[C@H]3CCCC[C@H]3[C@@H](C(=O)N3CCN(c4ccc(F)c(F)c4)CC3)C2)cn1`: the Kd in series [1] was 813 nM; in series [2], 724 nM; in [4], 91200 nM; in series [7], 38000 nM; in [8], 3630 nM; in series [9], 20900 nM. The Kd in series [10] was 6170 nM. Besides, the pKb in series [14] stood at 5.1.
